According to article PMC8916014 (Proceedings of the National Academy of Sciences of the …, 2022):

Legend:
[1] = system: E. coli ATCC25922 with purified E. coli 70S ribosome; test: bacterial ribosome-mediated antimicrobial block assay; assay type: cell-based, Escherichia coli; conditions: 70S ribosome 12.5 nM
Summary of the method: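 MBC fold-change against E. coli with exogenous E. coli 70S ribosome was determined by virtual-colony count assay. Polymyxin B and kanamycin served as comparators. Triplicate experiments were reported as mean ± SD, with one- or two-way ANOVA and Bonferroni correction.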

[2] = system: E. coli ATCC25922 with purified LPS from E. coli O111:B4; test: LPS-mediated antimicrobial block assay; assay type: cell-based, Escherichia coli; conditions: LPS 25 μg/mL
Summary of the method: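 A virtual-colony count assay gave the fold-change in MBC against E. coli across different concentrations of added purified LPS. Polymyxin B and kanamycin were run as comparators.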

[3] = system: K. pneumoniae (ATCC 13883); test: in vivo efficacy, K. pneumoniae-induced pneumonia; set-up: species or system C57BL/6 mice; conditions: 2 mg/kg intratracheal
[4] = system: S. aureus (ATCC 25923); test: in vivo efficacy, S. aureus-induced pneumonia; set-up: species or system C57BL/6 mice; conditions: 2 mg/kg intratracheal
[5] = system: E. coli ATCC25922 outer membrane; test: outer membrane permeability assay; assay type: cell-based, Escherichia coli; conditions: E. coli ATCC25922, 1 h treatment, 0.195–100 μM
Summary of the method: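 E. coli ATCC25922 was treated with test compound for 1 h, then probed with NPN. NPN fluorescence intensity served as the measure of outer-membrane permeability and was normalized to relative fluorescence intensity. Experiments were run in triplicate and reported as mean ± SD.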

Compound | fold change in MBC in presence of E. coli 70S ribosome [1] | fold change in MBC in presence of LPS [2] | survival rate [3] [%] | efficacy in S. aureus-induced pneumonia [4] | permeability of bacterial OM (NPN fluorescence) [5]
NC[C@H]1O[C@H](O[C@H]2[C@H](O)[C@@H](O[C@H]3O[C@H](CO)[C@@H](O)[C@H](N)[C@H]3O)[C@H](N)C[C@@H]2N)[C@H](O)[C@@H](O)[C@@H]1O [kanamycin] | antagonized | no effect |  |  | 
polymyxin B [PMB] | failed to affect activity | fourfold | 100 | ineffective | increased the permeability of bacterial OM in a dose-dependent manner
